From ChEMBL document CHEMBL5316292 (J Med Chem, 2023)
pEC50, pIC50: −log10 of the molar value. The source made the active and inactive calls. The calls are words filed in the database; no cut-off is given here.

Key:
[1] = molecular target: T1, Bromodomain-containing protein 3 (Homo sapiens, UniProt Q15059); assay: Inhibition of BRD3-BD2 (unknown origin) by fluorescence polarization assay
Summary of the method: (§1)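 FP competition assay using the fluorescein-labeled PCC conjugate (4 nM) as tracer. Recombinant His-tagged BRD bromodomain (20–400 nM) in 50 mM HEPES pH 7.4, 150 mM NaCl, 0.5 mM TCEP, 0.05% Tween-20. DMSO-matched serial dilutions were added and the plate incubated. Read at ex 485/em 535 nm, with G-factor zeroed on tracer alone. Triplicate data were curve-fitted, error SEM.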
Target sequence in this assay (Q15059 whole entry): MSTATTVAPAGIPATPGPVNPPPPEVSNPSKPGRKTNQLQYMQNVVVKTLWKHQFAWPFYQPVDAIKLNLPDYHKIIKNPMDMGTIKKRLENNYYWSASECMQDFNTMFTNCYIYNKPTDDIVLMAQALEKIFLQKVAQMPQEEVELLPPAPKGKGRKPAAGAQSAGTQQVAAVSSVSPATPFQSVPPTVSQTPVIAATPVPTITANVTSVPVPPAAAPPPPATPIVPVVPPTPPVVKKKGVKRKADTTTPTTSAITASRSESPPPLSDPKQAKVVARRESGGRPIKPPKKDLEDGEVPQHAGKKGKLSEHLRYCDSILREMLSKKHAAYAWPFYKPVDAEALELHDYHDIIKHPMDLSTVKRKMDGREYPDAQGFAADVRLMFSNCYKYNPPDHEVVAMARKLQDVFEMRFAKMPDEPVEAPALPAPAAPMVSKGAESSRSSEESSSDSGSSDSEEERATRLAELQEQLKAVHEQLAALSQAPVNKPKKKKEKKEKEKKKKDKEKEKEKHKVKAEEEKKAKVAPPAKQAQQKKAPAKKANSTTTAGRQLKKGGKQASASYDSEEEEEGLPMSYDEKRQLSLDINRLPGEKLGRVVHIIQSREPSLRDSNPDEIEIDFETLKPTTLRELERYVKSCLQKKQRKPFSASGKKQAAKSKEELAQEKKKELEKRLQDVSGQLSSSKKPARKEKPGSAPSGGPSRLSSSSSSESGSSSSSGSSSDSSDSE

DU-145 = assay: Antiproliferative activity against AR-negative human DU-145 cells assessed as reduction in cell viability measured after 72 hrs by MTS assay; details: DU-145, 72 h
[2] = molecular target: T1, Bromodomain-containing protein 3; assay: Inhibition of BRD3-BD1 (unknown origin) by fluorescence polarization assay; summary of the method: as §1
Target sequence in this assay (Q15059 whole entry): as above

[3] = molecular target: T2, Bromodomain-containing protein 4 (Homo sapiens, UniProt O60885); assay: Inhibition of BRD4-BD1 (unknown origin) by fluorescence polarization assay; summary of the method: as §1
LNCaP = assay: Antiproliferative activity against androgen-sensitive human LNCaP cells assessed as reduction in cell viability measured after 72 hrs by MTS assay; assay type: functional, cell-based
Summary of the method: (§2)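 MTS viability assay run in triplicate wells. Serial dilutions in DMSO were given, with DMSO as negative control and doxorubicin as positive control, and incubated 72 h. MTS reagent was added for 2 h and absorbance read at 490 nm. % cytotoxicity = (A_medium − A_treatment)/A_medium × 100. EC50 ± SD was taken from dose-response curves of at least three independent experiments.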

[4] = Cytotoxicity against HFF cells assessed as reduction in cell viability measured after 72 hrs by MTS assay; assay type: toxicity, cell-based; details: human; summary of the method: as §2
PC-3 = assay: Antiproliferative activity against androgen-insensitive human PC-3 cells assessed as reduction in cell viability measured after 72 hrs by MTS assay; assay type: functional, cell-based; details: PC-3, 72 h; summary of the method: as §2
[5] = Antiproliferative activity against human Androgen-resistant 22Rv1 cells assessed as reduction in cell viability measured after 72 hrs by MTS assay; assay type: functional, cell-based; details: 22Rv1, 72 h; summary of the method: as §2
[6] = molecular target: T2, Bromodomain-containing protein 4; assay: Inhibition of BRD4-BD2 (unknown origin) by fluorescence polarization assay; summary of the method: as §1
[7] = Cytotoxicity against human WI-38 cells assessed as reduction in cell viability measured after 72 hrs by MTS assay; assay type: toxicity, cell-based; summary of the method: as §2
VCaP [8] = assay: Antiproliferative activity against AR-positive human VCaP cells assessed as reduction in cell viability measured after 72 hrs by MTS assay; assay type: functional, cell-based
Summary of the method: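 VCaP cells in 96-well plates, compound serially diluted in DMSO and run in triplicate wells for 72 h. MTS reagent added for 2 h, absorbance read at 490 nm. % cytotoxicity = (A_medium − A_treatment)/A_medium × 100. EC50 and SD taken from dose-response curves, at least three independent experiments.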

[9] = molecular target: T2, Bromodomain-containing protein 4; assay: Induction of BRD4 degradation in human PC-3 cells incubated for 16 hrs by immunoblotting analysis; assay type: cell-based
Summary of the method: (§3)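 MDA-MB-231 or PC-3 cells at 50% confluence in DMEM/10% FBS/pen-strep, treated 16 h with doses falling tenfold from 10 µM to 1 nM. RIPA lysates immunoblotted for BRD2, BRD3 and BRD4 with GAPDH as control. DC50 derived from band densitometry. SEM, n = 2.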

[10] = molecular target: T1, Bromodomain-containing protein 3; assay: Induction of BRD3 degradation in human PC-3 cells incubated for 16 hrs by immunoblotting analysis; assay type: cell-based; summary of the method: as §3
Target sequence in this assay (Q15059 2-726 limits assumed): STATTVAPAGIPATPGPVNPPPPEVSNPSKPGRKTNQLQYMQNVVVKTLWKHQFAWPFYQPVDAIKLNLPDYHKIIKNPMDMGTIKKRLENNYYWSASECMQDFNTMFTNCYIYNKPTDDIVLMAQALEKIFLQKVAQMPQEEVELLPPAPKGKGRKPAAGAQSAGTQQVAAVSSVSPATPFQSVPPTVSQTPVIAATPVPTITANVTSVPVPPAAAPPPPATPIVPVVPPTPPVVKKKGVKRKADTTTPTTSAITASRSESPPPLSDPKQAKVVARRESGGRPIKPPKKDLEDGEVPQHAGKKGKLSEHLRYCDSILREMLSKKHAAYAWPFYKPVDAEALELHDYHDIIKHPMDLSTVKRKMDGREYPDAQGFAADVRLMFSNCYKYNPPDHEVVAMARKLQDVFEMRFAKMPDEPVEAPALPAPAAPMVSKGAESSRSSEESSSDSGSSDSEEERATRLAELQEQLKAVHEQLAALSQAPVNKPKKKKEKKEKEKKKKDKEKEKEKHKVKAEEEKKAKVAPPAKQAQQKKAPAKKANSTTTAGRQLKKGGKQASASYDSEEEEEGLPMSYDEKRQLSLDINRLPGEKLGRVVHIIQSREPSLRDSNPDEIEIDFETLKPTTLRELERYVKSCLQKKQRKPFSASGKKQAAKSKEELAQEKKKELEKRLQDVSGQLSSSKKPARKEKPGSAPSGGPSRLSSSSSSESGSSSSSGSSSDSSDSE

VCaP [11] = assay: Downregulation of BRD2 mRNA levels in human VCaP cells at 25 to 2500 nM incubated for 24 hrs by qRT-PCR analysis; assay type: functional, cell-based; details: dose 25-2500 nM
Summary of the method: (§4)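 VCaP cells grown to 50% confluence, then treated with compound or DMSO (Methods state 16 h, legend states 24 h). Total RNA isolated, cDNA made from 1 µg RNA, SYBR Green qPCR run in triplicate. Expression by ΔΔCt, normalised to GAPDH. Three independent experiments, SEM.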

VCaP [12] = assay: Downregulation of BRD3 mRNA levels in human VCaP cells at 25 to 2500 nM incubated for 24 hrs by qRT-PCR analysis; assay type: functional, cell-based; details: dose 25-2500 nM; summary of the method: as §4
VCaP [13] = assay: Downregulation of PSA […] expression in human VCaP cells incubated for 24 hrs by qRT-PCR analysis; assay type: functional, cell-based; details: dose 25-2500 nM; summary of the method: as §4
VCaP [14] = assay: Downregulation of ERG gene levels in human VCaP cells incubated for 24 hrs by qRT-PCR analysis; assay type: functional, cell-based; details: dose 25-2500 nM; summary of the method: as §4
VCaP [15] = assay: Downregulation of AR […] expression in human VCaP cells at 25 to 2500 nM incubated for 24 hrs by qRT-PCR analysis; assay type: functional, cell-based; details: dose 25-2500 nM; summary of the method: as §4
VCaP [16] = assay: Downregulation of TMPRSS2 gene levels in human VCaP cells incubated for 24 hrs by qRT-PCR analysis; assay type: functional, cell-based; details: dose 25-2500 nM; summary of the method: as §4
VCaP [17] = assay: Downregulation of BRD4 mRNA levels in human VCaP cells at 25 to 2500 nM incubated for 24 hrs by qRT-PCR analysis; assay type: functional, cell-based; details: dose 25-2500 nM; summary of the method: as §4

Row | Compound | pIC50 [1] | pEC50 (DU-145) | pIC50 [2] | pIC50 [3] | pEC50 (LNCaP) | EC50 at 72 h [4] [µM] | pEC50 (PC-3) | pEC50 [5] | pIC50 [6] | EC50 at 72 h [7] [µM] | pEC50 (VCaP [8]) | Activity [9] | Activity [10] | Activity (VCaP [11]) | Activity (VCaP [12]) | Activity (VCaP [13]) | Activity (VCaP [14]) | Activity (VCaP [15]) | Activity (VCaP [16]) | Activity (VCaP [17])
1 | CC(=O)OC[C@]12CC[C@H]3[C@@H](C[C@H]4O[C@]45CC=CC(=O)[C@]35C)[C@]1(O)CC[C@@]2(O)[C@@](C)(O)[C@H]1C[C@]2(C)O[C@]2(C)C(=O)O1 | 6.12 | 5.83 | 5.63 | 5.71 | 6.38 | > 2 | 6.37 | 6.75 | 5.25 |  |  |  |  |  |  |  |  |  |  | 
2 | CC1=C(C)C(=O)O[C@@H]([C@](C)(O)[C@]2(O)CC[C@@]3(O)[C@@H]4C[C@H]5O[C@]56CC=CC(=O)[C@]6(C)[C@H]4CC[C@]23C)C1 [WITHANOLIDE E] | 6.14 |  | 5.53 | 6.25 | 7.22 | > 10 |  | 7.15 | 5.82 |  |  |  |  |  |  |  |  |  |  | 
3 | CC(=O)OC[C@]12CC[C@H]3[C@@H](C[C@H]4O[C@]45CCCC(=O)[C@]35C)[C@]1(O)CC[C@@]2(O)[C@@](C)(O)[C@H]1C[C@@H](C)[C@@H](C)C(=O)O1 | < 4.70 | < 5.70 | < 4.70 | 5.41 | < 5.70 | > 2 | < 5.70 | < 5.70 | 5.74 |  |  |  |  |  |  |  |  |  |  | 
4 | CC(=O)OC[C@]12CC[C@H]3[C@@H](CC=C4C=CCC(=O)[C@@]43C)[C@]1(O)CC[C@@]2(O)[C@@](C)(O)[C@H]1CC(C)=C(C)C(=O)O1 | 6.88 |  | 6.58 | 6.04 | 5.96 | > 3 | 5.51 |  | 6.53 |  |  |  |  |  |  |  |  |  |  | 
5 | COc1cccc2c1C(=O)c1c(O)c3c(c(O)c1C2=O)C[C@@](O)(C(=O)CO)C[C@@H]3O[C@H]1C[C@H](N)[C@H](O)[C@H](C)O1 [DOXORUBICIN] |  | 7.40 |  |  | 6.96 | 0.15 | 6.47 | 7.70 |  | 0.8 | 6.17 |  |  |  |  |  |  |  |  | 
6 | C[C@H]1C[C@H]([C@](C)(O)[C@]2(O)CC[C@@]3(O)[C@@H]4C[C@H]5O[C@]56CC=CC(=O)[C@]6(C)[C@H]4CC[C@]23C)OC(=O)[C@@H]1C |  |  |  |  | 6.54 | > 2 |  | 6.68 |  |  |  |  |  |  |  |  |  |  |  | 
7 | CC(=O)OC[C@]12CC[C@H]3[C@@H](C[C@@H]4O[C@@]45CC=CC(=O)[C@]35C)[C@]1(O)CC[C@@]2(O)[C@@](C)(O)[C@H]1CC(C)=C(C)C(=O)O1 | 5.37 |  | 7.05 | 7.51 | 6.49 | > 12 | 5.92 |  | 4.97 |  |  |  |  |  |  |  |  |  |  | 
8 | CC(=O)OC[C@]12CC[C@H]3[C@@H](C[C@H]4O[C@]45CC=CC(=O)[C@]35C)[C@]1(O)CC[C@@]2(O)[C@@](C)(O)[C@H]1C[C@@H](C)[C@@H](C)C(=O)O1 | < 4.70 | < 5.70 | < 4.70 | < 4.70 | 5.97 | > 2 | 6.07 | 5.83 | < 4.70 |  |  |  |  |  |  |  |  |  |  | 
9 | CC1=C(CO)C(=O)O[C@@H]([C@@H](C)[C@H]2CC[C@H]3[C@@H]4C[C@H]5O[C@]56[C@@H](O)C=CC(=O)[C@]6(C)[C@H]4CC[C@]23C)C1 [WITHAFERIN A] | < 4.70 |  | < 4.70 | < 4.70 | 6.06 | > 6.8 | 6.39 |  | < 4.70 |  |  |  |  |  |  |  |  |  |  | 
10 | CC(=O)OC[C@]12CC[C@H]3[C@@H](CC=C4CC=CC(=O)[C@@]43C)[C@]1(O)CC[C@@]2(O)[C@@](C)(O)[C@H]1CC(C)=C(C)C(=O)O1 | 4.80 |  | 7.74 | 7.71 | 6.89 | > 3 | 6.89 | 7.15 | 5.41 |  |  |  |  |  |  |  |  |  |  | 
11 | CC(=O)OC[C@]12CC[C@H]3[C@@H](C[C@H]4O[C@]45CCCC(=O)[C@]35C)[C@]1(O)CC[C@@]2(O)[C@@](C)(O)[C@H]1CC(C)=C(C)C(=O)O1 | 4.98 |  | 6.63 | 7.22 |  |  | 5.96 |  | 5.04 |  | < 5.70 | inactive | inactive |  |  |  |  |  |  | 
12 | Cc1sc2c(c1C)C(c1ccc(Cl)cc1)=N[C@@H](CC(=O)OC(C)(C)C)c1nnc(C)n1-2 |  | < 5.70 |  |  | 6.79 | > 2 | < 5.70 | 6.64 |  |  | 6.80 |  |  | inactive | inactive | Dose-Dependent Effect | Active | inactive | Active | inactive
13 | CC(=O)OC[C@]12CC[C@H]3[C@@H](C[C@H]4O[C@]45CC=CC(=O)[C@]35C)[C@]1(O)[C@@H](OC(C)=O)C[C@@]2(O)[C@@](C)(O)[C@H]1CC(C)=C(C)C(=O)O1 | 5.22 |  | 6.68 | 7.32 | 5.92 |  | 6.74 |  | 4.83 | > 5 |  |  |  |  |  |  |  |  |  | 
14 | CC1=C(CO)C[C@H]([C@](C)(O)[C@]2(O)CC[C@@]3(O)[C@@H]4C[C@H]5O[C@]56CC=CC(=O)[C@]6(C)[C@H]4CC[C@]23C)OC1=O | < 4.70 | < 5.30 | 6.13 | 6.55 | 5.56 |  | 5.54 |  | < 4.70 | > 5 | 5.95 |  |  |  |  |  |  |  |  | 
15 | CC(=O)OC[C@]12CC[C@H]3[C@@H](C[C@H]4O[C@]45CC=CC(=O)[C@]35C)[C@]1(O)CC[C@@]2(O)[C@@](C)(O)[C@H]1C[C@H](C)[C@H](C)C(=O)O1 | < 4.70 | < 5.70 | < 4.70 | < 4.70 | 5.98 | > 2 | 6.05 | 5.95 | < 4.70 |  |  |  |  |  |  |  |  |  |  | 
